Experimental findings from ChEMBL document CHEMBL4261536, “Encapsulation of nor-β-lapachone into poly(d,l)-lactide-co-glycolide (PLGA) microcapsules: full characterization, computational details and cytotoxic activity against human cancer cell lines” (Medchemcomm, 2017) are described below.

Structures are written as SMILES. ≈ marks a conversion by molar mass, not a printed value. Calls of active or inactive are those of the source. The rule behind the calls is not given here.

Assay [1] has as its system PC-3M. Kind of assay: Cytotoxicity against human PC3M cells assessed as decrease in cell viability after 72 hrs by MTT assay. The class given is functional, cell-based. The procedure, abridged: (§1)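 Cells grown in RPMI 1640 with 10% FBS and penicillin/streptomycin at 37°C, 5% CO2. Seeded at 0.1×10⁶ cells/well (HCT-116: 0.7×10⁵). After 24 h, drug in DMSO added at […]; controls got DMSO. Exposure 72 h, with prostate lines read at 24, 72 and 96 h. Then MTT (0.5 mg/mL) for 3 h, formazan dissolved in DMSO, A595 expressed as % of control. IC50 by nonlinear regression from three independent experiments in triplicate.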
Background: Tetrazolium assays rely on reduction of a dye to a coloured formazan, in cell work by metabolically active cells.

Assay [2] concerns OVCAR-8. Briefly: Cytotoxicity against human OVCAR8 cells assessed as decrease in cell viability after 72 hrs by MTT assay. The format is functional, cell-based. The conditions noted are these: OVCAR-8, 72 h. The procedure, abridged: as §1
Assay [3] concerns DU-145. Briefly: Cytotoxicity against human DU145 cells assessed as decrease in cell viability after 72 hrs by MTT assay. The format is functional, cell-based. Conditions: DU-145, 72 h. In outline:
as §1

Assay [4] deals with DU-145. Briefly: Cytotoxicity against human DU145 cells assessed as decrease in cell viability using compound loaded PLGA microcapsule after 96 hrs by MTT assay. The format is functional, cell-based. The procedure, abridged:
(§2)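 Drug-loaded PLGA microparticles suspended in PBS pH 7.4 and added at […], 24 h after seeding at 0.1×10⁶ cells/well (HCT-116: 0.7×10⁵). Medium RPMI 1640 with 10% FBS, 37°C, 5% CO2. Incubated 72 h, with DU145, PC3 and PC3M read at 24, 72 and 96 h. MTT 0.5 mg/mL for 3 h, formazan in DMSO, A595 as % of control. IC50 by nonlinear regression, three independent experiments in triplicate.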

Assay [5] relates to DU-145. Kind of assay: Cytotoxicity against human DU145 cells assessed as decrease in cell viability after 96 hrs by MTT assay. The class given is functional, cell-based. The procedure, abridged:
as §1

The subject of assay [6] is PC-3M. Kind of assay: Cytotoxicity against human PC3M cells assessed as decrease in cell viability using compound loaded PLGA microcapsule after 96 hrs by MTT assay. The class given is functional, cell-based. The procedure, abridged:
as §2

In assay [7] the test system is PC-3M. Briefly: Cytotoxicity against human PC3M cells assessed as decrease in cell viability after 96 hrs by MTT assay. The format is functional, cell-based. The procedure, abridged:
as §1

The test system of assay [8] is HCT-116. Briefly: Cytotoxicity against human HCT116 cells assessed as decrease in cell viability using compound loaded PLGA microcapsule after 72 hrs by MTT assay. The format is functional, cell-based. The conditions noted are these: HCT-116, 72 h. In outline:
as §2

Assay [9] deals with PC-3M. Briefly: Cytotoxicity against human PC3M cells assessed as decrease in cell viability using compound loaded PLGA microcapsule after 72 hrs by MTT assay. The class given is functional, cell-based. The procedure, abridged:
as §2

For assay [10], the system named is PC-3M. Briefly: Cytotoxicity against human PC3M cells assessed as decrease in cell viability after 24 hrs by MTT assay. The format is functional, cell-based. In outline:
as §1

Assay [11] relates to HCT-116. Kind of assay: Cytotoxicity against human HCT116 cells assessed as decrease in cell viability after 72 hrs by MTT assay. The class given is functional, cell-based. Conditions: HCT-116, 72 h. In outline:
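After 24 h, drug in DMSO added at […]; controls got DMSO. Exposure 72 h, with prostate lines read at 24, 72 and 96 h. Then MTT (0.5 mg/mL) for 3 h, formazan dissolved in DMSO, A595 expressed as % of control. IC50 by nonlinear regression from three independent experiments in triplicate.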

Assay [12] relates to PC-3. Briefly: Cytotoxicity against human PC3 cells assessed as decrease in cell viability using compound loaded PLGA microcapsule after 72 hrs by MTT assay. The format is functional, cell-based. Conditions: PC-3, 72 h. In outline: as §2
The subject of assay [13] is PC-3M. Kind of assay: Cytotoxicity against human PC3M cells assessed as decrease in cell viability using compound loaded PLGA microcapsule after 24 hrs by MTT assay. The class given is functional, cell-based. The procedure, abridged:
as §2

The subject of assay [14] is PC-3. Briefly: Cytotoxicity against human PC3 cells assessed as decrease in cell viability after 96 hrs by MTT assay. The class given is functional, cell-based. The procedure, abridged:
as §1

In assay [15] the test system is PC-3. Briefly: Cytotoxicity against human PC3 cells assessed as decrease in cell viability using compound loaded PLGA microcapsule after 24 hrs by MTT assay. The format is functional, cell-based. In outline: as §2
In assay [16] the test system is DU-145. Kind of assay: Cytotoxicity against human DU145 cells assessed as decrease in cell viability after 24 hrs by MTT assay. The format is functional, cell-based. In outline:
as §1

Assay [17] relates to DU-145. Briefly: Cytotoxicity against human DU145 cells assessed as decrease in cell viability using compound loaded PLGA microcapsule after 72 hrs by MTT assay. The class given is functional, cell-based. Conditions: DU-145, 72 h. The procedure, abridged:
as §2

Assay [18] concerns OVCAR-8. Briefly: Cytotoxicity against human OVCAR8 cells assessed as decrease in cell viability using compound loaded PLGA microcapsule after 72 hrs by MTT assay. The class given is functional, cell-based. The conditions noted are these: OVCAR-8, 72 h. In outline:
as §2

Assay [19] has as its system SF-295. Briefly: Cytotoxicity against human SF295 cells assessed as decrease in cell viability after 72 hrs by MTT assay. The class given is functional, cell-based. The conditions noted are these: SF-295, 72 h. In outline: as §1
The subject of assay [20] is PC-3. Kind of assay: Cytotoxicity against human PC3 cells assessed as decrease in cell viability after 24 hrs by MTT assay. The format is functional, cell-based. In outline: as §1
Assay [21] concerns PC-3. Kind of assay: Cytotoxicity against human PC3 cells assessed as decrease in cell viability after 72 hrs by MTT assay. The class given is functional, cell-based. The conditions noted are these: PC-3, 72 h. In outline:
as §1

Assay [22] relates to PC-3. Kind of assay: Cytotoxicity against human PC3 cells assessed as decrease in cell viability using compound loaded PLGA microcapsule after 96 hrs by MTT assay. The class given is functional, cell-based. In outline:
as §2

The subject of assay [23] is PBMC. Briefly: Cytotoxicity against human PBMC assessed as decrease in cell viability using compound loaded PLGA microcapsule after 72 hrs by Alamar blue assay. The format is cell-based. The procedure, abridged:
(§3)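 PBMC isolated from healthy volunteers' blood on Ficoll. Kept in RPMI 1640 with 20% FBS; proliferation induced with 3% phytohemagglutinin. Plated at 2×10⁴ cells/well; after 24 h, test material in PBS pH 7.4 added at […], controls got PBS. Treated 72 h, with Alamar Blue added for the final 24 h. Absorbance at 570 and 600 nm as % of control. IC50 by nonlinear regression from three independent experiments in triplicate.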
(Alamar Blue is a resazurin reagent that responds to reducing activity.)

For assay [24], the system named is PBMC. Briefly: Cytotoxicity against human PBMC assessed as decrease in cell viability after 72 hrs by Alamar blue assay. The format is cell-based. The procedure, abridged:
as §3

Assay [25] deals with PC-3M. Kind of assay: Induction of morphological changes in human PC3M cells at 11.2 uM after 24 to 72 hrs by hematoxylin/eosin staining-based light microscopic method. The class given is functional, cell-based. The procedure, abridged:
(§4)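 PC3M cells exposed to free or PLGA-encapsulated drug, then stained with hematoxylin/eosin and examined by light microscopy (400×) after 24, 48 and 72 h.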

Assay [26] deals with DU-145. Kind of assay: Cytotoxicity against human DU145 cells assessed as decrease in cell viability using compound loaded PLGA microcapsule after 24 hrs by MTT assay. The class given is functional, cell-based. In outline:
as §2

Assay [27] has as its system PC-3M. Briefly: Induction of morphological changes in human PC3M cells at 5.4 uM using compound loaded PLGA microcapsule after 24 to 72 hrs by hematoxylin/eosin staining-based light microscopic method. The format is functional, cell-based. The procedure, abridged: as §4
Assay [28] relates to SF-295. Briefly: Cytotoxicity against human SF295 cells assessed as decrease in cell viability using compound loaded PLGA microcapsule after 72 hrs by MTT assay. The class given is functional, cell-based. Conditions: SF-295, 72 h. The procedure, abridged: as §2

In the case of `COc1cccc2c1C(=O)c1c(O)c3c(c(O)c1C2=O)C[C@@](O)(C(=O)CO)C[C@@H]3O[C@H]1C[C@H](N)[C@H](O)[C@H](C)O1` [DOXORUBICIN], the IC50 – broadly, the midpoint of a concentration-inhibition curve – came out at 0.368 µM in the assay on PC-3M [1], 0.62 µM with OVCAR-8 [2] and 0.153 µM with DU-145 [3].

Consider `CC1(C)CC2=C(O1)c1ccccc1C(=O)C2=O` [NOR-BETA-LAPACHONE], for which the result in the assay with DU-145 [4], in the assay with DU-145 [5], with PC-3 [14], in the assay with PC-3 [15], with DU-145 [16] and in the assay with PC-3 [20] was Active. Besides, the outcome in the assay with PC-3 [22], with PC-3M [25], in the assay on DU-145 [26] and in the assay on PC-3M [27] was Active. Also, the IC50 with PC-3M [6] was found to be 1.4 µg/mL (≈ 6.14 µM); with PC-3M [7], 1.79 µg/mL (≈ 7.83 µM); in the assay on HCT-116 [8], 7.48 µM; in the assay on PC-3M [9], 4.59 µM; with PC-3M [10], 1.89 µg/mL (≈ 8.27 µM); in the assay with HCT-116 [11], 1.57 µM. Moreover, the IC50 with PC-3 [12] is 1.85 µM; with PC-3M [13] it was 2.44 µg/mL (≈ 10.7 µM); with PC-3M [1] it was 8.97 µM; in the assay on DU-145 [17] it was 2.38 µM; in the assay with OVCAR-8 [2] it was 2.58 µM; in the assay on OVCAR-8 [18] it was 13.7 µM. Also, the IC50 came to 1.45 µM in the assay on SF-295 [19]; 1.45 µM in the assay with PC-3 [21]; 1.39 µM with DU-145 [3]; 10 µM in the assay on PBMC [23]; 10 µM with PBMC [24]; 7.4 µM with SF-295 [28].
